Source: ChEMBL document CHEMBL4665803, “Discovery of Covalent Inhibitors Targeting the Transcriptional Enhanced Associate Domain Central Pocket” (J Med Chem, 2020)

What follows are compounds tested against T1, Transcriptional enhancer factor TEF-3 (Homo sapiens, UniProt Q15561) (assay: Inhibition of FITC-labeled palmitate tracer binding to N-terminal His6-tagged human TEAD4 (217 to 434 residues) expressed in Escherichia coli BL21-CodonPlus (DE3)-RIPL cells preincubated for 10 mins followed by FITC-labeled palmitate tracer addition and measured after 1 hr by fluorescence assay). Conditions: not given.
Summary of the method: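 FP competition in 25 mM HEPES, 150 mM NaCl, pH 6.5: serially diluted compound preincubated 10 min at room temperature with nonacylated hTEAD4, then FITC-palmitate tracer added (final 50 nM protein, 10 nM tracer); shaken 1 h at room temperature, FP at Ex/Em 485/535 nm. Tracer Kd from saturation binding.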

T1 sequence (Q15561 whole entry, the tested form may be a part): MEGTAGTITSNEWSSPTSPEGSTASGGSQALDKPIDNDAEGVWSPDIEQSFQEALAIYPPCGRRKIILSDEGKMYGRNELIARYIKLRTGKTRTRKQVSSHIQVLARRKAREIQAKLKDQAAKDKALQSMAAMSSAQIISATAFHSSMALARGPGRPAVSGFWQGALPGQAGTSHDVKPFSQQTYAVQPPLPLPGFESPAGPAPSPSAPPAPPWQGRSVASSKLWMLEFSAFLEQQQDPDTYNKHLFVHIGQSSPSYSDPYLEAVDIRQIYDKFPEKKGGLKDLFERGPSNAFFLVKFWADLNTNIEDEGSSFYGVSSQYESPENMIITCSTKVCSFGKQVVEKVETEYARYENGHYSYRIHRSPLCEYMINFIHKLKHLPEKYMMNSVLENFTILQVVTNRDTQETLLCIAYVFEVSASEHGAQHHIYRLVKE

Row | SMILES | IC50
1 | O=c1cc(CO)oc(C(Nc2ccccc2)c2ccccn2)c1O (centres undefined) | 0.5 µM
2 | CC(C)NC(c1ccccc1)c1oc(CO)cc(=O)c1O (centres undefined) | 1.5 µM
3 | O=c1cc(CO)oc(C(Nc2ccccc2)c2ccc(Br)cc2)c1O (centres undefined) | 0.2 µM
4 | O=c1cc(CO)oc(C(Nc2ccccn2)c2ccccn2)c1O (centres undefined) | 16 µM
5 | O=c1cc(CO)oc(C(Nc2ccccc2)C2CCCCC2)c1O (centres undefined) | 22.6 µM
6 | O=c1cc(CO)oc(C(Nc2ccccc2)c2ccc(F)cc2)c1O (centres undefined) | 0.3 µM
7 | CC(C)C(Nc1ccccc1)c1oc(CO)cc(=O)c1O (centres undefined) | 38.1 µM
8 | O=c1cc(CO)oc(C(Nc2ccccn2)c2ccccc2F)c1O (centres undefined) | 0.3 µM
9 | O=c1cc(CO)oc(C(Nc2nc3ccccc3[nH]2)c2ccccc2)c1O (centres undefined) | 6.4 µM
10 | O=c1cc(CO)oc(CNc2ccccc2)c1O | 36.4 µM
11 | O=c1cc(CO)oc(C(Nc2ncccn2)c2ccccc2)c1O (centres undefined) | 13.4 µM
12 | NC(=O)c1ccc(NC(c2ccccn2)c2oc(CO)cc(=O)c2O)cc1 (centres undefined) | 1.1 µM

The compounds below were run against T1, Transcriptional enhancer factor TEF-3 (assay: Inhibition of CPM binding to N-terminal His6-tagged human TEAD4 (217 to 434 residues) expressed in Escherichia coli BL21-CodonPlus (DE3)-RIPL cells at 12.5 uM preincubated for 10 mins followed by CPM addition and measured after 1 hr by fluorescence assay relative to control). Conditions: time 70.0 min.

Row | SMILES | inhibition
13 | O=c1cc(CO)oc(C(Nc2cccc(F)c2)c2ccccn2)c1O (centres undefined) | > 50%
14 | O=c1cc(CO)oc(C(Nc2nccs2)c2ccc(F)cc2)c1O (centres undefined) | > 50%
15 | O=c1cc(CO)oc(C(Nc2ccccc2)c2ccccn2)c1O (centres undefined) | > 50%
16 | CCOC(=O)C1CCCN(Cc2oc(CO)cc(=O)c2O)C1 (centres undefined) | < 50%
17 | CC(C)NC(c1ccccc1)c1oc(CO)cc(=O)c1O (centres undefined) | > 50%
18 | O=c1cc(CO)oc(C(Nc2ccccc2)c2ccc(Br)cc2)c1O (centres undefined) | > 50%
19 | O=c1cc(CO)oc(C(Nc2ccccn2)c2ccccn2)c1O (centres undefined) | > 50%
20 | O=c1cc(CO)oc(C(Nc2ccccc2)C2CCCCC2)c1O (centres undefined) | > 50%
21 | CSCC[C@H](NCc1oc(CO)cc(=O)c1O)C(=O)O | < 50%
22 | O=c1cc(CO)oc(C(Nc2ccccc2)c2ccc(F)cc2)c1O (centres undefined) | > 50%
23 | CC(C)C(Nc1ccccc1)c1oc(CO)cc(=O)c1O (centres undefined) | > 50%
24 | O=c1cc(CO)oc(C(Nc2ccccn2)c2ccccc2F)c1O (centres undefined) | > 50%
25 | O=c1cc(CO)oc(C(Nc2nc3ccccc3[nH]2)c2ccccc2)c1O (centres undefined) | > 50%
26 | O=c1cc(CO)oc(CNc2ccccc2)c1O | > 50%
27 | O=c1cc(CO)oc(C(Nc2ncccn2)c2ccccc2)c1O (centres undefined) | > 50%
28 | O=c1cc(CO)oc(CN2CCN(c3ccccn3)CC2)c1O | < 50%
29 | NC(=O)c1ccc(NC(c2ccccn2)c2oc(CO)cc(=O)c2O)cc1 (centres undefined) | > 50%

Each compound was assayed against T1, Transcriptional enhancer factor TEF-3 (assay: Inhibition of CPM binding to N-terminal His6-tagged human TEAD4 (217 to 434 residues) expressed in Escherichia coli BL21-CodonPlus (DE3)-RIPL cells preincubated for 10 mins followed by CPM addition and measured after 1 hr by fluorescence assay). Conditions: read-out: IC50.

Row | SMILES | IC50
30 | O=c1cc(CO)oc(C(Nc2cccc(F)c2)c2ccccn2)c1O (centres undefined) | 8.7 µM
31 | O=c1cc(CO)oc(C(Nc2nccs2)c2ccc(F)cc2)c1O (centres undefined) | 43.1 µM
32 | CCOC(=O)C1CCCN(Cc2oc(CO)cc(=O)c2O)C1 (centres undefined) | > 100 µM
33 | CSCC[C@H](NCc1oc(CO)cc(=O)c1O)C(=O)O | > 100 µM
34 | O=c1cc(CO)oc(C(Nc2ccccn2)c2ccccc2F)c1O (centres undefined) | 3.2 µM
35 | O=c1cc(CO)oc(CN2CCN(c3ccccn3)CC2)c1O | > 100 µM

Same assay, conditions: read-out: IC50(app)

Row | SMILES | IC50
36 | O=c1cc(CO)oc(C(Nc2ccccc2)c2ccccn2)c1O (centres undefined) | 18.9 µM
37 | CC(C)NC(c1ccccc1)c1oc(CO)cc(=O)c1O (centres undefined) | 16.8 µM
38 | O=c1cc(CO)oc(C(Nc2ccccc2)c2ccc(Br)cc2)c1O (centres undefined) | 1.2 µM
39 | O=c1cc(CO)oc(C(Nc2ccccn2)c2ccccn2)c1O (centres undefined) | > 100 µM
40 | O=c1cc(CO)oc(C(Nc2ccccc2)C2CCCCC2)c1O (centres undefined) | > 100 µM
41 | O=c1cc(CO)oc(C(Nc2ccccc2)c2ccc(F)cc2)c1O (centres undefined) | 1.9 µM
42 | CC(C)C(Nc1ccccc1)c1oc(CO)cc(=O)c1O (centres undefined) | > 100 µM
43 | O=c1cc(CO)oc(C(Nc2ccccn2)c2ccccc2F)c1O (centres undefined) | 3.2 µM
44 | O=c1cc(CO)oc(C(Nc2nc3ccccc3[nH]2)c2ccccc2)c1O (centres undefined) | > 100 µM
45 | O=c1cc(CO)oc(CNc2ccccc2)c1O | > 100 µM
46 | O=c1cc(CO)oc(C(Nc2ncccn2)c2ccccc2)c1O (centres undefined) | > 100 µM
47 | NC(=O)c1ccc(NC(c2ccccn2)c2oc(CO)cc(=O)c2O)cc1 (centres undefined) | 9.2 µM

Same assay, conditions: time 70.0 min

Row | SMILES | inhibition
48 | CCCCCCCCCCCCCCCC(=O)O | Dose-dependent effect
49 | O=C(O)c1ccccc1Nc1cccc(C(F)(F)F)c1 | Dose-dependent effect
